Consider 25 molecules from ChEMBL document CHEMBL4266004, “Series of Alkynyl-Substituted Thienopyrimidines as Inhibitors of Protozoan Parasite Proliferation” (ACS Med Chem Lett, 2018).

The term EC50 denotes the concentration at which the effect is half-maximal. High values mean a less potent agent, low ones a more potent agent.

One data set deals with Leishmania major. The data set is described as follows: Antileishmanial activity against Leishmania major intracellular amastigotes harboring luciferase infected in mouse RAW264.7 cells after 96 hrs by luminescence assay. Format: functional, organism-based. The conditions noted are these: RAW264.7, 96 h. Put shortly:
(§1)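 L. major amastigotes screened in duplicate or quadruplicate. Selectivity derived as HepG2 TC50 / L. major EC50.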

Data set [1] is described as follows: Selectivity index, ratio of TC50 for human HepG2 cells to EC50 for Leishmania major intracellular amastigotes harboring luciferase infected in mouse RAW264.7 cells. The note with it: read-out: Selectivity Index. Format: toxicity, cell-based. Put shortly:
as §1

A further data set has as its system Plasmodium falciparum. The data set is described as follows: Antimalarial activity against Plasmodium falciparum D6 trophozoites after 72 hrs by SYBR Green I dye-based fluorescence assay. The class given is functional, organism-based. The note with it: D6, 72 h. Put shortly: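 P. falciparum D6 strain; compounds run in duplicate or quadruplicate; EC50 determined from dose-response.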

Data set [2] can be described thus: Cytotoxicity against human HepG2 cells. Format: cell-based. The conditions noted are these: read-out: TC50 (the source's name).
A short description of data set [3]: Selectivity index, ratio of TC50 for mouse NIH/3T3 cells to EC50 for Trypanosoma cruzi Tulahuen intracellular amastigote harboring beta-galactosidase. Format: toxicity, cell-based. The conditions noted are these: read-out: Selectivity Index. Put shortly:
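NIH 3T3 cells, the host line for intracellular T. cruzi amastigote culture, tested for toxicity. Selectivity = NIH3T3 TC50 / T. cruzi EC50.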

Data set [4] can be described thus: Selectivity index, ratio of TC50 for human HepG2 cells to EC50 for Plasmodium falciparum D6 trophozoites. The conditions noted are these: read-out: Selectivity Index. The class given is toxicity. Put shortly: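 P. falciparum D6 screened in duplicate or quadruplicate. Selectivity = HepG2 TC50 / P. falciparum EC50.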
Data set [5] deals with Trypanosoma brucei brucei. The data set is described as follows: Antitrypanosomal activity against Trypanosoma brucei brucei 427 at 5 uM after 48 hrs by presto blue dye based fluorescence assay relative to control. Format: functional. Put shortly: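 Single-concentration screen of bloodstream T. brucei cultures at 5 μM, 5 × 10^4 cells/mL; percent proliferation inhibition recorded.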

The nature of data set [6]: Cytotoxicity against mouse NIH/3T3 cells. The conditions noted are these: read-out: TC50 (the source's name). The class given is cell-based, NIH3T3.
In another data set the test system is Trypanosoma cruzi. The data set is described as follows: Antitrypanosomal activity against Trypanosoma cruzi Tulahuen intracellular amastigote harboring beta-galactosidase infected in mouse NIH/3T3 cells after 96 hrs by CPRG reagent based assay. The note with it: NIH3T3, 96 h. The class given is functional, organism-based.

SMILES strings stand for the structures.

Regarding `COCC#Cc1cc2c(Nc3ccc(OCc4cccc(F)c4)c(Cl)c3)ncnc2s1`, the EC50 in the data set on Leishmania major amounted to 7.3 µM; in the data set on Plasmodium falciparum, 3.02 µM; in the data set with Trypanosoma cruzi it was 1.5 µM. Besides, the selectivity ratio in data set [1] was 1.3; in [3], 1.1; in data set [4], 3.2. Moreover, the CC50 in data set [2] is 9.5 µM; in [6], 1.7 µM. Further, the Activity in data set [5] is recorded as 18%.
In the case of `Fc1cccc(COc2ccc(Nc3ncnc4cc(C#Cc5ncccc5F)sc34)cc2Cl)c1`, the EC50 was more than 15 µM in the data set on Leishmania major, 1.1 µM in the data set on Plasmodium falciparum and 19 µM with Trypanosoma cruzi. In addition, the CC50 in data set [2] was determined as 30 µM; in data set [6], 47 µM. Moreover, the selectivity ratio is 2.5 in data set [3] and 27 in data set [4]. Moreover, in data set [5], the Activity worked out at 19%.
As for `Fc1cccc(COc2ccc(Nc3ncnc4ccc(C#CCN5CCOCC5)cc34)cc2Cl)c1`, the EC50 with Leishmania major worked out at 5.5 µM; in the data set on Plasmodium falciparum it was 5.9 µM; in the data set on Trypanosoma cruzi, 0.8 µM. For the same molecule, the values for the selectivity ratio in data set [1], in data set [3] and in [4] were more than 5.5, 41 and more than 5.1, respectively. Moreover, the CC50 was more than 30 µM in data set [2] and 33 µM in data set [6]. Also, the Activity in [5] stood at 27%.
Take `CN(C)CC#Cc1cc2ncnc(Nc3ccc(OCc4cccc(F)c4)c(Cl)c3)c2s1`: the EC50 was 2.5 µM with Leishmania major, more than 15 µM in the data set on Plasmodium falciparum and 8.2 µM with Trypanosoma cruzi. In addition, the selectivity ratio in [1] was more than 13; in data set [3], more than 6. In addition, the CC50 is more than 32 µM in data set [2] and more than 50 µM in data set [6]. The Activity in [5] worked out at 52%.
As to `CC(C)(C)OC(=O)N1CCN(CC#Cc2cc3ncnc(Nc4ccc(OCc5cccc(F)c5)c(Cl)c4)c3s2)CC1`, the EC50 with Leishmania major was determined as 6.9 µM; in the data set on Plasmodium falciparum, 1.5 µM; in the data set on Trypanosoma cruzi, 13 µM. The selectivity ratio in data set [1] was more than 3.5; in data set [3], 3.6; in [4], more than 19. The CC50 in [2] was more than 24 µM; in data set [6], 47 µM. This molecule also gave an Activity in data set [5] of 15%.
Take `Fc1cccc(COc2ccc(Nc3ncnc4ccc(C#CCN5CCSCC5)cc34)cc2Cl)c1`: the results for the EC50 with Leishmania major, with Plasmodium falciparum and in the data set on Trypanosoma cruzi were 5.4 µM, 1.1 µM and 2.5 µM, respectively. The figures for the selectivity ratio in data set [1], in [3] and in data set [4] were more than 5.4, more than 20 and more than 26, respectively. The results for the CC50 in [2] and in data set [6] were more than 29 µM and more than 50 µM, respectively. In data set [5], this molecule gave an Activity of 19%.
On to `CCN(CC)CCCC(C)Nc1ccnc2cc(Cl)ccc12` (stereo not drawn) [CHLOROQUINE], for which the EC50 with Plasmodium falciparum came to 0.0089 µM.
Take `Fc1cccc(COc2ccc(Nc3ncnc4sc(C#CCN5CCOCC5)cc34)cc2Cl)c1`: the EC50 is 6.5 µM in the data set with Leishmania major and 3 µM in the data set with Plasmodium falciparum. Moreover, the selectivity ratio in [1] is more than 4.5; in [4] it was more than 9.7. The CC50 in [2] is more than 29 µM. Moreover, the Activity in [5] was 48%.
The molecule `O=C(Cn1ccnc1[N+](=O)[O-])NCc1ccccc1` [BENZNIDAZOLE] gave an EC50 in the data set on Trypanosoma cruzi of 0.79 µM. In other words, the sub-micromolar range.
Regarding `CCOC(=O)CN(C)CC#Cc1ccc2ncnc(Nc3ccc(OCc4cccc(F)c4)c(Cl)c3)c2c1`, the EC50 is more than 15 µM in the data set on Leishmania major, more than 15 µM in the data set on Plasmodium falciparum and 8 µM with Trypanosoma cruzi. For the same molecule, the CC50 was more than 28 µM in data set [2] and more than 50 µM in data set [6]. In addition, the selectivity ratio in data set [3] was more than 6.3. This molecule displayed an Activity in [5] of 23%.
Regarding `CC(C)CC#Cc1cc2ncnc(Nc3ccc(OCc4cccc(F)c4)c(Cl)c3)c2s1`, the values for the 50% effective concentration (EC50) with Leishmania major, in the data set on Plasmodium falciparum and in the data set with Trypanosoma cruzi were more than 15 µM, more than 15 µM and more than 50 µM, respectively. Besides, the CC50 in [2] is more than 32 µM; in [6], more than 50 µM. In [5], this molecule registered an Activity of 11%.
On to `CN(CC#Cc1cc2c(Nc3ccc(OCc4cccc(F)c4)c(Cl)c3)ncnc2s1)Cc1ccccc1`, for which the results for the 50% effective concentration (EC50) with Leishmania major, with Plasmodium falciparum and in the data set on Trypanosoma cruzi were 11 µM, 4.8 µM and 1.9 µM, respectively. In addition, the selectivity ratio in data set [1] came out at 2; in data set [3], 1.3; in [4] it was 4.6. Also, the CC50 in data set [2] is 21.6 µM; in data set [6], 2.5 µM. This molecule yielded an Activity in [5] of 0%.
For `CCOC(=O)CN(C)CC#Cc1cc2ncnc(Nc3ccc(OCc4cccc(F)c4)c(Cl)c3)c2s1`, the EC50 is 4.6 µM with Leishmania major, 3.8 µM in the data set with Plasmodium falciparum and 9.6 µM in the data set with Trypanosoma cruzi. The selectivity ratio in [1] is 5.9; in data set [3], 5.4; in [4], 7.1. The results for the CC50 in data set [2] and in data set [6] were 27 µM and 52 µM, respectively. The molecule also returned an Activity in data set [5] of 27%.
With `CCCN(CC#Cc1cc2ncnc(Nc3ccc(OCc4cccc(F)c4)c(Cl)c3)c2s1)CCC`, the EC50 was 6 µM in the data set with Leishmania major, more than 15 µM in the data set with Plasmodium falciparum and more than 50 µM with Trypanosoma cruzi. Moreover, the selectivity ratio in data set [1] worked out at 4.5. Moreover, the CC50 is 26.5 µM in [2] and more than 50 µM in [6]. The Activity in data set [5] is given as 1%.
As to `Fc1cccc(COc2ccc(Nc3ncnc4cc(C#Cc5ccc(C(F)(F)F)nc5)sc34)cc2Cl)c1`, the EC50 in the data set with Leishmania major was more than 3 µM; in the data set on Plasmodium falciparum it was more than 3.6 µM; with Trypanosoma cruzi, more than 50 µM. In addition, the CC50 is more than 5 µM in data set [2] and more than 50 µM in [6]. Further, the Activity in data set [5] came out at 31%.
Consider `CN(CC#Cc1cc2ncnc(Nc3ccc(OCc4cccc(F)c4)c(Cl)c3)c2s1)Cc1ccccc1`, for which the figures for the EC50 in the data set on Leishmania major, with Plasmodium falciparum and with Trypanosoma cruzi were more than 15 µM, more than 15 µM and more than 50 µM, respectively. Moreover, the CC50 was more than 27 µM in data set [2] and more than 50 µM in data set [6]. The Activity in [5] turned out to be 18%.
Take `Fc1cccc(COc2ccc(Nc3ncnc4cc(C#CCN5CCNCC5)sc34)cc2Cl)c1`: the EC50 is 4 µM in the data set on Leishmania major, 1.9 µM in the data set with Plasmodium falciparum and more than 50 µM in the data set with Trypanosoma cruzi. Besides, the selectivity ratio was more than 7.3 in [1] and more than 15 in data set [4]. The CC50 is more than 29 µM in data set [2] and more than 50 µM in [6]. The molecule further came in with an Activity in data set [5] of 16%.
Take `Fc1cccc(COc2ccc(Nc3ncnc4ccc(C#CC5CCCC5)cc34)cc2Cl)c1`: the EC50 in the data set with Leishmania major was more than 2 µM; with Plasmodium falciparum, more than 15 µM; in the data set on Trypanosoma cruzi it was 2 µM. Also, the CC50 in data set [2] was more than 3 µM; in data set [6], more than 50 µM. Also, the selectivity ratio in data set [3] is more than 25. The Activity in [5] is 2%.
As for `CCOC(=O)CN(C)CC#Cc1cc2c(Nc3ccc(OCc4cccc(F)c4)c(Cl)c3)ncnc2s1`, the results for the EC50 in the data set on Leishmania major, with Plasmodium falciparum and in the data set on Trypanosoma cruzi were 9 µM, more than 15 µM and more than 50 µM, respectively. Besides, in data set [1], the selectivity ratio is more than 3.1. In addition, the values for the CC50 in [2] and in data set [6] were more than 28 µM and more than 50 µM, respectively. In data set [5], this molecule registered an Activity of 53%.
Consider `Fc1cccc(COc2ccc(Nc3ncnc4cc(C#Cc5cn6ccnc6cn5)sc34)cc2Cl)c1`, for which the EC50 in the data set with Leishmania major was more than 15 µM; in the data set on Plasmodium falciparum it was 5.7 µM; in the data set on Trypanosoma cruzi, more than 50 µM. In addition, the CC50 in data set [2] was more than 28 µM; in data set [6] it was more than 50 µM. Besides, the selectivity ratio in [4] was more than 4.9. The Activity in data set [5] amounted to 33%.
As to `Fc1cccc(COc2ccc(Nc3ncnc4ccc(-c5cccc(N6CCOCC6)c5)cc34)cc2Cl)c1`, the CC50 in data set [2] was more than 35 µM.
For the molecule `CC(C)(C)CC#Cc1cc2c(Nc3ccc(OCc4cccc(F)c4)c(Cl)c3)ncnc2s1`, the concentration for a half-maximal effect (EC50) with Leishmania major is more than 15 µM; in the data set with Plasmodium falciparum, 5.7 µM; in the data set with Trypanosoma cruzi it was 30 µM. The results for the CC50 in [2] and in data set [6] were more than 32 µM and more than 50 µM, respectively. For the same molecule, the selectivity ratio was more than 1.7 in [3] and more than 5.6 in data set [4]. Also, the Activity in [5] is listed as 1%.
For `Fc1cccc(COc2ccc(Nc3ncnc4cc(C#CCN5CCSCC5)sc34)cc2Cl)c1`, the EC50 in the data set on Leishmania major is 5.9 µM; in the data set with Plasmodium falciparum it was more than 15 µM; with Trypanosoma cruzi it was 5 µM. In addition, the selectivity ratio in data set [1] was more than 4.8; in [3] it was more than 10. Moreover, the CC50 in [2] was more than 28 µM; in [6], more than 50 µM. In [5], this molecule gave an Activity of 12%.
Take `CC(C)(C)CC#Cc1cc2ncnc(Nc3ccc(OCc4cccc(F)c4)c(Cl)c3)c2s1`: the EC50 is more than 15 µM in the data set with Leishmania major, more than 15 µM with Plasmodium falciparum and more than 50 µM with Trypanosoma cruzi. Further, the CC50 in [2] was 29.3 µM; in [6], more than 50 µM. Also, in [5], the Activity is on record as 31%.
The molecule `C[C@@H]1[C@H](O)[C@@H](C)/C=C/C=C/C=C/C=C/C=C/C=C/C=C/[C@H](O[C@@H]2O[C@H](C)[C@@H](O)[C@H](N)[C@@H]2O)C[C@@H]2O[C@](O)(C[C@@H](O)C[C@@H](O)[C@H](O)CC[C@@H](O)C[C@@H](O)CC(=O)O[C@H]1C)C[C@H](O)[C@H]2C(=O)O` [AMPHOTERICIN B] showed an EC50 in the data set with Leishmania major of 0.035 µM.
